A selection: hits, their analogues and other compounds. The true share with any hit is near 1.7%.
Scp1 inh: Scp-1 phosphatase inhibitors, primary screen, biochemical, colorimetric, uHTS. Carboxy-terminal domain RNA polymerase II polypeptide A small phosphatase 1 (Homo …. Recombinant Scp1, phosphopeptide, malachite green phosphate absorbance. inhibition, % at 20 µM. 340,000 compounds, 0.88% hits;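 active means inhibition above about 50% at 20 µM, limit read from the data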;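 further: plate controls were DMSO wells with enzyme for no effect and wells lacking enzyme for full effect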
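System: SCP-1 catalytic domain; Reagent: Phospho 17-mer peptide substrate; Doses: one concentration, 20 µM, with 1.0% DMSO; Incubation: 45 min room-temperature reaction, 5 min colour, 30 min stabiliser; Signal: Phosphate-binding colour reagent, absorbance read at 630 nm.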
LMPTP inh: LMPTP phosphatase inhibitors, primary screen, biochemical, fluorescence intensity, uHTS; Low molecular weight phosphotyrosine protein phosphatase (Homo sapiens), P24666; recombinant LMPTP-A, OMFP fluorogenic substrate; inhibition, % at 20 µM; 360,000 compounds, 0.22% hits;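 active means compounds that cut the enzyme signal by at least half of the control window in the single-dose screen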;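 further: plate controls were DMSO wells with enzyme plus substrate for no effect and substrate without enzyme for full effect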
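Assay system: LMPTP-A enzyme. Input: 0.625 nM LMPTP-A final. Probe or stimulus: 400 µM OMFP. Compound dosing: single 20 µM dose. Schedule: 50 min dark incubation at room temperature. Detection: fluorescence intensity of OMFP turnover product. Read-out: percent inhibition versus substrate-only and uninhibited controls. Benchmarks: no-enzyme low control, uninhibited high control.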
SUMO1-SIM PPI: modulators of SUMO1 protein-protein interactions, primary screen, biochemical, uHTS | 360,000 compounds, 0.33% hits | Small ubiquitin-related modifier 1 (Homo sapiens), P63165 | inhibition, % at 20 µM | AID 602429, 2012 | SUMO1 binding to a labelled peptide, TR-FRET, 1 h; in the data active means inhibition above about 37%
Target sequence (P63165 whole entry, looked up): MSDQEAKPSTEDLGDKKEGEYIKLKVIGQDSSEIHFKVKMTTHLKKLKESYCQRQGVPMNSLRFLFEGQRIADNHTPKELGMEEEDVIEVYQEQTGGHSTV
STEP inh: STEP phosphatase inhibitors, primary screen, biochemical, fluorescence intensity, uHTS. recombinant STEP, OMFP fluorogenic substrate. inhibition, % at 20 µM. 360,000 compounds, 0.25% hits. AID 588621, 2011;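 active means inhibition at 20 µM, scaled per plate between control wells, above about 37%, limit read from the data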;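 further: 0% = DMSO with enzyme and substrate and 100% = substrate only without enzyme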
Target sequence (P54829 whole entry, looked up): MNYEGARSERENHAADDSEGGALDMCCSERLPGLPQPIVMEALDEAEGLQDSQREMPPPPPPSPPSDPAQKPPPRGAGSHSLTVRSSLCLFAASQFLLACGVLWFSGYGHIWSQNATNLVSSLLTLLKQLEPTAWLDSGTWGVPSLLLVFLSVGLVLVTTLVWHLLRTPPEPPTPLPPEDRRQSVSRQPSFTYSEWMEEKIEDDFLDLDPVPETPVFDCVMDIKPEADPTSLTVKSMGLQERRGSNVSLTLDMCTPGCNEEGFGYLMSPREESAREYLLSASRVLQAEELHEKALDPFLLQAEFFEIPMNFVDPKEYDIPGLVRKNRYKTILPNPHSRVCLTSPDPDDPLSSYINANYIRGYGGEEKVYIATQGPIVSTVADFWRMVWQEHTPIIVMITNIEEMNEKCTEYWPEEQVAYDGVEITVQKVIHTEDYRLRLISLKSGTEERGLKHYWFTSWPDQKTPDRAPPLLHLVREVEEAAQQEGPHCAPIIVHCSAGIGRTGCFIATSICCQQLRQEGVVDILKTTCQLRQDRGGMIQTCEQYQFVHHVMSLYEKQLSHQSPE
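System: STEP phosphatase, cell-free reaction; Buffer or medium: Bis-Tris pH 6.0 buffer with DTT, detergent; Incubation: 20 min at room temperature, dark; Measured by: fluorescence, 480/540 nm.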
DNMT1 block: human DNMT1 methyltransferase inhibitors, primary screen, biochemical, molecular beacon, fluorescence, HinP1I cleavage, uHTS; inhibition (reported as % activation of signal), % at 10 µM; DNA (cytosine-5)-methyltransferase 1 (Homo sapiens), P26358; 360,000 compounds, 0.83% hits; in the data active means inhibition above about 50%
Scp1 confirm: Scp-1 phosphatase inhibitors, retest, confirmation, biochemical, colorimetric, single concentration; shares compounds with Scp1 inh; recombinant SCP-1 catalytic domain, phosphate release, malachite green absorbance; AID 540281, 2011; 2,500 compounds, 61% hits; inhibition, % at 20 µM;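 further: plate controls were DMSO with enzyme for no effect and buffer wells lacking enzyme for full effect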
Scp-1 MG ctr: colorimetric readout interference by compounds, confirmation, artefact control for Scp-1 inhibitor project, biochemical, single concentration; AID 540313, 2011; Colorimetric interference counterscreen, malachite green absorbance 630 nm; shares compounds with Scp1 inh; apparent inhibition (interference), % at 20 µM; 2,500 tested, under 10 active;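 further: compounds added after enzyme reaction finished so only phosphate colour detection is probed; plate controls were DMSO wells with completed Scp-1 reaction for no effect and substrate wells lacking enzyme for full effect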
Scp-1 Tm shift: Scp-1 binding by thermal shift, confirmation, orthogonal assay for Scp-1 inhibitor project, biophysical, differential scanning fluorimetry; shares compounds with Scp1 inh; Recombinant SCP1, Sypro Orange thermal shift Tm; thermal shift relative to vanadate control, % at 40 µM; 1,500 compounds, 25% hits; AID 540329, 2011;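 active means substances whose mean melting-temperature shift, as a percentage of the reference inhibitor's shift, reaches about 5.3%, limit read from the data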;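 further: 0% = Tm of DMSO wells and 100% = Tm with sodium orthovanadate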
* = called active by the depositor; / = no result shown.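 How the source made its calls, unless noted: active means inhibition of at least 30% at 20 µM; inactive means the rest.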

SMILES	Scp1 inh	LMPTP inh	SUMO1-SIM PPI	STEP inh	DNMT1 block	Scp1 confirm	Scp-1 MG ctr	Scp-1 Tm shift
COc1cc(/C=C2\C(=O)N(c3ccc(NC(C)=O)cc3)N=C2c2ccccc2)ccc1O	-1	2	-5	5	-4	/	/	/
CCOc1ccccc1OCC(=O)NCc1ccco1	58*	-1	4	-2	19	60*	-17	-1
O=C(Cn1cnc2c(nnn2-c2cccc(Cl)c2)c1=O)NCc1ccccc1	53*	33	7	8	34	62*	-18	-5
Cc1c(/C(O)=C2/C(=O)C(=O)N(CCN3CCOCC3)C2c2cccs2)cnn1-c1ccccc1 (configuration not stated)	48	-3	-8	4	3	-28	-20	/
N#CC(C#N)=C1CCCc2sccc21	5	-1	-32	-3	-5	/	/	/
CC(C)C1OC(CCc2ccccc2)Cc2[nH][nH]c(=O)c21 (configuration not stated)	/	-1	-5	/	/	/	/	/
CC(=O)Nc1cc2c3c(cccc3c1)-c1ccccc1-2	-3	0	-10	-3	-8	/	/	/
O=S1(=O)C[C@@H](N2CCC[C@@H]2CO)[C@H](COCc2ccccc2)N1	/	-1	2	0	1	/	/	/
COc1ccc(/C=C2\SC(=N)N(c3nccs3)C2=O)cc1OC	-3	1	9	-3	0	/	/	/
Nc1cc([N+](=O)[O-])ccc1N1C(=O)CCCC1=O	64*	2	-8	4	16	49*	-8	-16
Cc1ccc(-c2csc3nnc(SCC(=O)Nc4nsc(-c5ccccc5)n4)n23)cc1	15	3	4	2	3	/	/	/
Cc1cc(C)c(NC(=O)COc2nc3ccccc3nc2C)c(C)c1	58*	-2	-1	0	0	-18	-13	/
CCOc1cc(/C=N/NC(=O)CSc2nnc(C)s2)ccc1OCc1ccccc1Cl	78*	1	-4	0	-6	37*	-20	-7
CC(C)C[C@@H](CN1C(=O)C(=O)NC[C@@H]1CC(C)C)NC(=O)Cc1ccccc1	-3	0	4	1	2	-8	-8	/
Nn1c(SCC(=O)Nc2ccc3c(c2)OCCO3)nnc1C(F)(F)F	100*	-4	0	0	2	10	0	/
CCC(NC(=O)Cn1cnc2c(=O)n(C)c(=O)n(C)c21)c1ccccc1 (configuration not stated)	0	-1	1	1	1	-8	-11	/
CC(C)NC(=O)N(C)C[C@@H]1Oc2ccc(NC(=O)CCN3CCOCC3)cc2CC(=O)N([C@@H](C)CO)C[C@@H]1C	52*	-2	4	-1	5	19	-14	/
COc1ccc(-n2nc(C(=O)Nc3nc4ccc(OC)cc4s3)c3ccccc3c2=O)cc1	68*	5	-1	4	25	-9	-10	/
O=C1CC2CCCN2C=C1I (configuration not stated)	97*	-3	-30	-3	0	87*	-11	-23
NS(=O)(=O)c1ccc(NC(=O)CSc2nnc(NC3CC3)s2)cc1	87*	0	12	12	34	47*	-24	2
COc1ccc(S(=O)(=O)N(C)C[C@H]2Oc3ccc(NS(=O)(=O)c4ccccc4)cc3C(=O)N([C@H](C)CO)C[C@@H]2C)cc1	59*	-1	-6	0	0	5	-10	/
COc1ccc2c(c1)c(=O)oc1cc(OCC(=O)NC3CCCCC3)ccc12	70*	4	-17	6	52*	56*	-15	-16
COc1ccc(C(CC(=O)N2CCCC2)c2c(OC)cc(OC)c3c(-c4ccccc4)cc(=O)oc23)cc1 (configuration not stated)	67*	15	3	7	94*	59*	-9	-21
COc1ccc(NC(=O)N(C)C[C@H]2OCc3cnnn3CCCC(=O)N([C@@H](C)CO)C[C@H]2C)c(OC)c1	/	-3	6	3	2	/	/	/
O=c1oc2c(-c3ccc([N+](=O)[O-])cc3)cc(O)cc2s1	103*	46	67*	20	11	66*	-23	10*
SMILES	Scp1 inh	LMPTP inh	SUMO1-SIM PPI	STEP inh	DNMT1 block	Scp1 confirm	Scp-1 MG ctr	Scp-1 Tm shift
COc1ccc(-c2c(-c3ccccc3OC)sc3ccccc23)cc1C=O	50*	1	6	-2	-2	19	-8	/
Cc1cc(C)nc(SCC(=O)NNS(=O)(=O)c2ccc(C#N)cc2)n1	54*	-1	15	1	16	62*	3	-4
O=C(Nc1ccc(Br)cn1)c1coc(=O)c(Br)c1	69*	-2	-6	2	9	25	-7	/
COc1ccc2c(c1)[nH]c1c(=O)n(/N=C/c3ccc(OC)c(CN4CCCC4)c3)cnc12	-14	20	-1	6	-6	/	/	/
COc1ccc(N2CC(NS(=O)(=O)c3ccc(F)cc3)CC2=O)cc1 (configuration not stated)	-5	0	0	-1	-2	-8	-11	/
O=C(CNC1CCCCCC1)Nc1ccccc1N1CCCCC1	90*	0	-1	1	0	-9	-11	/
CC(C)(C)OC(=O)N1CCCC(C(=O)Nc2ccc(C(=O)N3CCCC3)cc2)C1 (configuration not stated)	-6	-1	4	0	3	/	/	/
O=C1C=C(O)c2cccc(O)c2C1=O	50*	4	0	2	-4	43*	-5	12*
CC(=O)c1ccc(NCC(=O)N2CCN(S(=O)(=O)c3ccccc3)CC2)cc1	-2	0	2	0	3	/	/	/
COc1ccc(NC(=O)C2(C)CCN2CC2CCCCC2)cc1OC (configuration not stated)	/	0	0	6	0	/	/	/
COc1ccc(C(=O)OCC(=O)NCc2ccco2)cc1OC	56*	4	11	2	29	53*	-16	-3
CCNc1nc(NCC)n2c(SCC(=O)Nc3ccc(F)cc3)nnc2n1	54*	0	11	7	55*	55*	-7	-20
CCOc1cc(/C=N/NC(=O)c2cc3c(ccc4ccccc43)o2)ccc1O	-4	1	3	0	-4	/	/	/
COc1cc2c(C#CCO)c(-c3ccc(C#N)cc3)oc(=O)c2cc1OC	67*	4	62*	25	-28	33*	6	5

Screening data as filed in PubChem.
